Assay results published in ChEMBL document CHEMBL1949566 (Bioorg Med Chem Lett, 2012).
Calls of active or inactive are those of the source. The calls are words filed in the database; no cut-off is given here.

Columns and labels:
Rattus norvegicus [1] = assay: Antihypertensive activity in iv dosed pithed rat model assessed as inhibition of angiotensin 2-induced pressor response by gould pressure transducer-coupled grass polygraphy; type: functional
Summary of the method: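 Pithed rats had blood pressure recorded by an arterial catheter to a pressure transducer/polygraph. After about 60 min of stabilization, AngII (100 ng/kg iv) was given three times at 15 min intervals to set a basal pressor response. Compound was then given iv, followed by AngII 100 ng/kg iv. ED50 for 50% inhibition of maximal pressor response came from the dose–pressure curve.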

[2] = Displacement of [125I]angiotensin 2 from angiotensin 2 receptor type 1 in Sprague-Dawley rat adrenal cortex membranes after 60 mins by gamma counting; type: cell membranes, Membrane
Summary of the method: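 Adrenal cortex membranes came from male Sprague–Dawley rats (200–250 g); the pellet was taken by differential centrifugation up to 100,000 g. Membranes (60–70 µg protein/assay) were suspended in 50 mM Tris–HCl, 10 mM MgCl2, 0.25% BSA, pH 7.4, with [125I]AngII (0.05 nM) and test compound (3×10^-12 to 10^-6 M, DMSO). Incubation ran 60 min at 25 °C and ended by GF/B filtration. IC50 is 50% inhibition of binding.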

[3] = molecular target: T1, Type-1 angiotensin II receptor (Oryctolagus cuniculus, UniProt P34976); assay: Antagonist activity at angiotensin 2 receptor type 1 in New Zealand White rabbit descending thoracic aorta rings assessed as inhibition of angiotensin 2-induced contraction preincubated for 30 mins prior angiotensin 2 challenge; type: functional, tissue-based
T1 sequence (P34976 whole entry): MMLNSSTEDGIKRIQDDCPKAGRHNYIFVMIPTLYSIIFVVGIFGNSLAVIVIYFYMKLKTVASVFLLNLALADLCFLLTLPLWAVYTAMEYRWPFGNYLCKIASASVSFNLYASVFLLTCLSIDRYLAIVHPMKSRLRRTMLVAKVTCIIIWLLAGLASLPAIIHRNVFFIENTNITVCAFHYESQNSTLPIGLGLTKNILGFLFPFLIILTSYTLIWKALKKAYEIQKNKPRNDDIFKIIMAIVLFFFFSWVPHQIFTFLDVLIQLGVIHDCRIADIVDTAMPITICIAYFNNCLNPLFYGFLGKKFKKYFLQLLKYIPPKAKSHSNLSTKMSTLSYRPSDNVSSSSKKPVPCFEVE
Summary of the method: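 Aortic rings held at 2 g resting tension and equilibrated 60 min with repeated washing in Krebs bicarbonate solution. Responsiveness was checked with AngII, then a control cumulative AngII concentration–contractile response curve was run. After washout, test substance was incubated 30 min and a second AngII curve obtained.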

Rattus norvegicus [4] = species: Rattus norvegicus; assay: Displacement of [125I]angiotensin 2 from angiotensin 2 receptor type 1 in Sprague-Dawley rat adrenal cortex membranes at 10 uM after 60 mins by gamma counting; type: cell membranes; details: Membrane
[5] = Apparent oral clearance in Sprague-Dawley rat at 3 mg/kg; type: ADME, organism-based; design: dose 3 mg/kg, route oral; details: in vivo
Summary of the method: (§1)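 Male Sprague–Dawley rats (n = 7) given a single oral dose of 3 mg/kg. AUC, Cmax, Tmax, t1/2, Cl/F and Vss/F were derived from plasma profiles and reported as mean ± S.D.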

[6] = Cmax in Sprague-Dawley rat at 3 mg/kg, po; type: ADME, organism-based; design: dose 3 mg/kg, route oral; details: in vivo; summary of the method: as §1
Rattus norvegicus [7] = assay: Effect on basal heart rate in furosemide treated rat high-renin model at 10 mg/kg, po up to 8 hrs; type: ADME, organism-based; design: dose 10 mg/kg, route oral; details: in vivo
Summary of the method: (§2)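 Furosemide 10 mg/kg sc was given 20 and 2 h before the experiment, with food and water withdrawn for 24 h. Mean arterial pressure and heart rate were recorded by polygraph. After about 60 min of stabilization, 10 mg/kg was given orally. Readings were taken at 20, 40 and 60 min, then every 30 min to 8 h.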

Rattus norvegicus [8] = assay: Antihypertensive activity in conscious spontaneously hypertensive rat assessed as decrease in mean arterial blood pressure at 10 mg/kg, po at 5 hrs post dose; type: functional, Artery; design: scale not given: the % may be the effect or the level left
Summary of the method: (§3)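 SHRs were acclimatized 10 weeks, then habituated for 7 days to 37 °C chamber prewarming for 10 min, restraint and a tail cuff with pulse sensor. After stabilization, 10 mg/kg was given orally.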

[9] = Half life in Sprague-Dawley rat at 3 mg/kg, po; type: ADME, organism-based; design: dose 3 mg/kg, route oral; details: in vivo; summary of the method: as §1
[10] = Oral steady-state volume of distribution in Sprague-Dawley rat at 3 mg/kg; type: ADME, organism-based; design: dose 3 mg/kg; details: in vivo, read-out: Vss/F; summary of the method: as §1
[11] = Tmax in Sprague-Dawley rat at 3 mg/kg, po; type: ADME, organism-based; design: dose 3 mg/kg, route oral; details: in vivo; summary of the method: as §1
[12] = AUC in Sprague-Dawley rat at 3 mg/kg, po; type: ADME, organism-based; design: dose 3 mg/kg, route oral; details: plasma; summary of the method: as §1
[13] = Toxicity in po dosed mouse assessed maximum tolerated dose; type: organism-based; details: in vivo
Summary of the method: (§4)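 Maximum tolerated dose from a single oral administration.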

Rattus norvegicus [14] = assay: Drug excretion in Sprague-Dawley rat at 3 mg/kg, po; type: ADME, organism-based; design: dose 3 mg/kg, route oral; details: in vivo
[15] = Toxicity in po dosed rat assessed maximum tolerated dose; type: organism-based; details: in vivo; summary of the method: as §4
Rattus norvegicus [16] = assay: Ratio of losartan ED50 to compound ED50 for antihypertensive activity in iv dosed pithed rat model assessed as inhibition of angiotensin 2-induced pressor response; type: functional
[17] = molecular target: T2, Type-1 angiotensin II receptor (Oryctolagus cuniculus) (UniProt P34976); assay: Ratio of losartan IC50 to compound IC50 for antagonist activity at angiotensin 2 receptor type 1 in New Zealand White rabbit descending thoracic aorta rings; type: functional, tissue-based
T2 sequence (whole entry): T1 sequence (P34976 whole entry)

Rattus norvegicus [18] = assay: Antihypertensive activity in furosemide treated rat high-renin model assessed as decrease in mean arterial pressure at 10 mg/kg, po up to 8 hrs; type: functional, organism-based; design: dose 10 mg/kg; details: Artery; summary of the method: as §2
Rattus norvegicus [19] = species: Rattus norvegicus; assay: Ratio of losartan IC50 to compound IC50 for displacement of [125I]angiotensin 2 from angiotensin 2 receptor type 1 in Sprague-Dawley rat adrenal cortex membranes; type: cell membranes; details: Membrane
Rattus norvegicus [20] = assay: Antihypertensive activity in conscious spontaneously hypertensive rat assessed as decrease in mean arterial blood pressure at 10 mg/kg, po up to 24 hrs; type: functional, organism-based; design: dose 10 mg/kg; details: Artery; summary of the method: as §3
[21] = molecular target: T2, Type-1 angiotensin II receptor (Oryctolagus cuniculus); assay: Antagonist activity at angiotensin 2 receptor type 1 in New Zealand White rabbit descending thoracic aorta rings assessed as inhibition of noradrenaline-induced contraction preincubated for 30 mins prior noradrenaline challenge; type: functional, tissue-based
Rattus norvegicus [22] = assay: Antihypertensive activity in conscious spontaneously hypertensive rat assessed as decrease in mean arterial blood pressure at 10 mg/kg, po up to 5 hrs; type: functional, organism-based; design: dose 10 mg/kg; details: Artery; summary of the method: as §3
[23] = molecular target: T2, Type-1 angiotensin II receptor (Oryctolagus cuniculus); assay: Antagonist activity at angiotensin 2 receptor type 1 in New Zealand White rabbit descending thoracic aorta rings assessed as inhibition of KCl-induced contraction preincubated for 30 mins prior KCl challenge; type: functional, tissue-based

| SMILES | ED50 (Rattus norvegicus [1]) [mg/kg] | IC50 [2] [nM] | IC50 [3] [nM] | other results |
| --- | --- | --- | --- | --- |
| CCCCc1nc(Cl)c(CO)n1Cc1ccc(-c2ccccc2-c2nnn[nH]2)cc1 [LOSARTAN] | 0.336 | 80 |  |  |
| CCCCc1nc(C)c(CC(=O)N2CCC[C@H]2C(N)=O)c(=O)n1Cc1ccc(-c2ccccc2-c2nnn[nH]2)cc1 | 0.023 | 17 |  |  |
| CCCCc1nc(C)c(CCC(=O)N2CC(C)OC(C)C2)c(=O)n1Cc1ccc(-c2ccccc2-c2nnn[nH]2)cc1 (stereo unspecified) | 0.228 | 72.6 | 13.1 |  |
| CCCCc1nc(C)c(CCC(=O)N2CCOCC2)c(=O)n1Cc1ccc(-c2ccccc2-c2nnn[nH]2)cc1 | 0.143 | 60 |  |  |
| CCCCc1nc(C)c(CC(=O)N2CCCCC2)c(=O)n1Cc1ccc(-c2ccccc2-c2nnn[nH]2)cc1 | 0.063 | 63.3 |  | inhibition (Rattus norvegicus [4]): 71.7% |
| CCCCc1nc(C)c(CC(=S)N(C)C)c(=O)n1Cc1ccc(-c2ccccc2-c2nnn[n-]2)cc1.O.O.O.[K+] |  |  |  | CL/F [5]: 84 mL/min/kg; Cmax [6]: 242 ng/mL; Activity (Rattus norvegicus [7]): Non-toxic; Activity (Rattus norvegicus [8]): 75%; half-life [9]: 5.3 h; Vd/F [10]: 37.3 L/kg; Tmax [11]: 6 min; AUC [12]: 678 ng·h/mL; MTD [13]: > 2000 mg/kg; Ae (Rattus norvegicus [14]): Active; MTD [15]: > 2000 mg/kg |
| CCCCc1nc(C)c(CC(=O)N2CC(C)OC(C)C2)c(=O)n1Cc1ccc(-c2ccccc2-c2nnn[nH]2)cc1 (stereo unspecified) | 0.029 | 24 | 1.03 |  |
| CCCCc1nc(C)c(CC(=O)N(C)C)c(=O)n1Cc1ccc(-c2ccccc2-c2nnn[nH]2)cc1 | 0.018 |  |  | Ratio ED50 (Rattus norvegicus [16]): 19; inhibition (Rattus norvegicus [4]): 71.7% |
| CCCCc1nc(C)c(CC(=O)N2CCN(C)CC2)c(=O)n1Cc1ccc(-c2ccccc2-c2nnn[nH]2)cc1 |  | 19 |  |  |
| CCCCc1nc(C)c(CC(=S)N(C)C)c(=O)n1Cc1ccc(-c2ccccc2-c2nnn[nH]2)cc1 [listing 1 of 2 here] | 0.018 | 0.13 | 0.42 | Ratio ED50 (Rattus norvegicus [16]): 19 |
| CCCCc1nc(C)c(CC(=O)O)c(=O)n1Cc1ccc(-c2ccccc2-c2nnn[nH]2)cc1 | 0.13 | 431 |  | inhibition (Rattus norvegicus [4]): 3.65% |
| CCCCc1nc(C)c(CC(=S)N2CCCCCC2)c(=O)n1Cc1ccc(-c2ccccc2-c2nnn[nH]2)cc1 | 0.034 | 8.04 | 6.11 |  |
| CCCCc1nc(C)c(CCC(=O)N2CCCCC2)c(=O)n1Cc1ccc(-c2ccccc2-c2nnn[nH]2)cc1 | 0.164 | 64.7 |  |  |
| CCCCc1nc(C)c(CCC(=O)N2CCC[C@H]2C(=O)OC)c(=O)n1Cc1ccc(-c2ccccc2-c2nnn[nH]2)cc1 | 0.063 | 58.5 |  |  |
| CCCCc1nc(C)c(CC(=O)N2CCC[C@H]2C(=O)OC)c(=O)n1Cc1ccc(-c2ccccc2-c2nnn[nH]2)cc1 | 0.043 | 59.3 |  |  |
| CCCCc1nc(C)c(CCC(=O)O)c(=O)n1Cc1ccc(-c2ccccc2-c2nnn[nH]2)cc1 | 0.094 | 306 |  | inhibition (Rattus norvegicus [4]): 27.9% |
| CCCCc1nc(C)c(CC(=O)OCC)c(=O)n1Cc1ccc(-c2ccccc2-c2nnn[nH]2)cc1 | 0.108 | 66.2 |  |  |
| CCCCc1nc(C)c(CCC(=O)N2CCCC2)c(=O)n1Cc1ccc(-c2ccccc2-c2nnn[nH]2)cc1 | 0.206 | 70.5 |  |  |
| CCCCc1nc(C)c(CC(=O)N(CC)CC)c(=O)n1Cc1ccc(-c2ccccc2-c2nnn[nH]2)cc1 | 0.089 |  | 30.8 |  |
| CCCCc1nc(C)c(CC(=S)N(C)C)c(=O)n1Cc1ccc(-c2ccccc2-c2nnn[nH]2)cc1 [listing 2 of 2 here] |  |  |  | Ratio IC50 [17]: 145; Activity (Rattus norvegicus [18]): Active; Ratio IC50 (Rattus norvegicus [19]): 615; Activity (Rattus norvegicus [20]): Active; inhibition [21]: inactive; Activity (Rattus norvegicus [22]): Active; inhibition [23]: inactive |
| CCCCc1nc(C)c(CC(=O)N2CCCC2)c(=O)n1Cc1ccc(-c2ccccc2-c2nnn[nH]2)cc1 | 0.056 | 59.2 | 1.58 | inhibition (Rattus norvegicus [4]): 76.7% |
| CCCCc1nc(C)c(CC(=O)N2CCSCC2)c(=O)n1Cc1ccc(-c2ccccc2-c2nnn[nH]2)cc1 | 0.038 | 9 |  |  |
| CCCCc1nc(C)c(CC(=O)N2CCOCC2)c(=O)n1Cc1ccc(-c2ccccc2-c2nnn[nH]2)cc1 | 0.018 | 23 |  | Ratio ED50 (Rattus norvegicus [16]): 19 |
| CCCc1nc(C)c(CC(=O)N(CC)CC)c(=O)n1Cc1ccc(-c2ccccc2-c2nnn[nH]2)cc1 |  |  | 4.69 |  |
| CCCCc1nc(C)c(CCC(=O)N2CCSCC2)c(=O)n1Cc1ccc(-c2ccccc2-c2nnn[nH]2)cc1 | 0.204 | 28 |  |  |
| CCCCc1nc(C)c(CCC(=O)OCC)c(=O)n1Cc1ccc(-c2ccccc2-c2nnn[nH]2)cc1 | 0.066 | 131 | 2.51 |  |
| CCCCc1nc(C)c(CC(=S)N(CC)CC)c(=O)n1Cc1ccc(-c2ccccc2-c2nnn[nH]2)cc1 | 0.023 | 6.27 | 1.31 |  |
| CCCc1nc(C)c(CC(=O)O)c(=O)n1Cc1ccc(-c2ccccc2-c2nnn[nH]2)cc1 |  |  | 27.1 |  |
